Common to all, as to type: functional
The subject of test [1] is Anaerocolumna aminovalerica. Description: Antibacterial activity against Clostridium aminovalericum isolated from patient with diabetic foot infection after 44 to 48 hrs by agar dilution method. An outline of the steps: (§1)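 CLSI M11-A7 agar dilution: serial twofold drug dilutions made on the test day and added to molten agar. Spots of 10^5 CFU were applied by replicator, with drug-free control plates inoculated before and after each set. Incubation was 44 to 48 h at 37°C in an anaerobic chamber. MIC was the lowest concentration giving no growth or a marked change in growth versus controls.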
(In agar dilution, organisms are placed on agar that contains the substance at set levels.)

For a further test, the system named is Anaerococcus prevotii. Description: Antibacterial activity against Anaerococcus prevotii isolated from patient with diabetic foot infection assessed as percent resistant isolates after 44 to 48 hrs by agar dilution method. An outline of the steps: (§2)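 Agar dilution per CLSI M11-A7. Twofold drug dilutions made on the test day and added to molten agar. Replicator-applied inoculum of 10^5 CFU/spot. Drug-free control plates inoculated before and after each drug set. Incubation at 37°C for 44 to 48 h, anaerobic chamber. MIC taken as the lowest concentration giving no growth or a marked change in growth versus controls.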

The subject of the next test is Parabacteroides merdae. Description: Antibacterial activity against Parabacteroides merdae isolated from patient with diabetic foot infection after 44 to 48 hrs by agar dilution method. An outline of the steps: as §1
Test [2] relates to Bacteroides uniformis. Description: Antibacterial activity against Bacteroides uniformis isolated from patient with diabetic foot infection after 44 to 48 hrs by agar dilution method. An outline of the steps: as §1
For another test, the system named is Clostridium cadaveris. Description: Antibacterial activity against Clostridium cadaveris isolated from patient with diabetic foot infection assessed as percent resistant isolates after 44 to 48 hrs by agar dilution method. An outline of the steps: as §2
Another test deals with Porphyromonas somerae. Description: Antibacterial activity against Porphyromonas somerae isolated from patient with diabetic foot infection after 44 to 48 hrs by agar dilution method. An outline of the steps:
as §1

Test [3] deals with Peptostreptococcus anaerobius. Description: Antibacterial activity against Peptostreptococcus anaerobius isolated from patient with diabetic foot infection assessed as percent resistant isolates after 44 to 48 hrs by agar dilution method. An outline of the steps:
as §2

Another test deals with Clostridium perfringens. Description: Antibacterial activity against Clostridium perfringens isolated from patient with diabetic foot infection after 44 to 48 hrs by agar dilution method. An outline of the steps:
as §2

Test [4] has as its system Anaerocolumna aminovalerica. Description: Antibacterial activity against Clostridium aminovalericum isolated from patient with diabetic foot infection assessed as percent resistant isolates after 44 to 48 hrs by agar dilution method. An outline of the steps:
as §2

For the next test, the system named is Cutibacterium acnes. Description: Antibacterial activity against Propionibacterium acnes isolated from patient with diabetic foot infection assessed as percent resistant isolates after 44 to 48 hrs by agar dilution method. An outline of the steps:
as §2

In test [5] the test system is Bacteroides uniformis. Description: Antibacterial activity against Bacteroides uniformis isolated from patient with diabetic foot infection assessed as percent resistant isolates after 44 to 48 hrs by agar dilution method. An outline of the steps: as §2
Another test relates to Parvimonas micra. Description: Antibacterial activity against Peptostreptococcus micros isolated from patient with diabetic foot infection assessed as percent resistant isolates after 44 to 48 hrs by agar dilution method. An outline of the steps:
as §2

For test [6], the system named is Anaerococcus tetradius. Description: Antibacterial activity against Anaerococcus tetradius isolated from patient with diabetic foot infection assessed as percent resistant isolates after 44 to 48 hrs by agar dilution method. An outline of the steps: as §2
For test [7], the system named is Anaerococcus tetradius. Description: Antibacterial activity against Anaerococcus tetradius isolated from patient with diabetic foot infection after 44 to 48 hrs by agar dilution method. An outline of the steps:
as §1

The subject of test [8] is Parabacteroides distasonis. Description: Antibacterial activity against Parabacteroides distasonis isolated from patient with diabetic foot infection assessed as percent resistant isolates after 44 to 48 hrs by agar dilution method. An outline of the steps: as §2
The subject of the next test is Bacteroides stercoris. Description: Antibacterial activity against Bacteroides stercoris isolated from patient with diabetic foot infection after 44 to 48 hrs by agar dilution method. An outline of the steps: as §1

Structures are written as SMILES. Converted amounts (≈) assume the structure as drawn.

As for `Cc1ncc([N+](=O)[O-])n1CCO` [METRONIDAZOLE], the MIC50 – broadly, an inhibitory concentration at the 50% level, which refers to growth in some studies and to a panel of isolates in others – in test [1] worked out at 0.125 mg/L (≈ 0.73 µM); with Parabacteroides merdae, 0.5 mg/L (≈ 2.92 µM); against Bacteroides uniformis [2], 0.5 mg/L (≈ 2.92 µM); against Porphyromonas somerae, 0.05 mg/L (≈ 0.292 µM); with Clostridium perfringens, 1 mg/L (≈ 5.84 µM); in the test with Anaerococcus tetradius [7] it was 0.5 mg/L (≈ 2.92 µM). In the test with Bacteroides stercoris, this compound showed an MIC50 of 0.5 mg/L (≈ 2.92 µM). Also, the MIC90 (as a rule, an inhibitory concentration at the 90% level, which refers to growth in some studies and to a panel of isolates in others) came out at 0.25 mg/L (≈ 1.46 µM) in test [1]; 1 mg/L (≈ 5.84 µM) against Parabacteroides merdae; 1 mg/L (≈ 5.84 µM) in the test with Bacteroides uniformis [2]; 0.25 mg/L (≈ 1.46 µM) in the test on Porphyromonas somerae; 1 mg/L (≈ 5.84 µM) against Clostridium perfringens; 1 mg/L (≈ 5.84 µM) in the test with Anaerococcus tetradius [7]. This compound displayed an MIC90 against Bacteroides stercoris of 1 mg/L (≈ 5.84 µM). For the same compound, the Activity in the test with Anaerococcus prevotii amounted to 0%; with Clostridium cadaveris, 0%; in [3], 0%; in [4], 0%; in the test with Cutibacterium acnes, 100%; in the test with Bacteroides uniformis [5], 0%. For the same compound, the Activity (in the test on Parvimonas micra; in the test with Anaerococcus tetradius [6]; in test [8]) was 0% in each case.
